Active and inactive are the calls of the source. The calls are words filed in the database; no cut-off is given here.
Columns and labels:
[1] = test system: DNA topoisomerase I (Bos taurus); test: Induction of DNA intercalation assessed as reduction in topoisomerase 1-mediated DNA relaxation at 100 uM using supercoiled pBR322 DNA incubated for 0.5 hrs in presence of calf thymus topoisomerase 1 by electrophoresis method
[2] = target: T1, Topoisomerase I (Bos taurus) (UniProt Q2HPH0); test: (§1) Inhibition of calf thymus topoisomerase 1 assessed as suppression of relaxation of supercoiled pBR322 DNA at 100 uM incubated for 0.5 hrs by bromophenol blue and xylene cyanol FF staining based electrophoresis method
T1 sequence (whole entry): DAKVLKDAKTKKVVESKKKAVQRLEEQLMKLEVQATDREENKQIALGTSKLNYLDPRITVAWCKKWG
Summary of the method: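 Calf thymus Topo I with supercoiled pBR322 DNA and 100 μM compound, 37 °C for 0.5 h. Stopped with dye solution (bromophenol blue, xylene cyanol FF, glycerol). 1% agarose, 0.66 h in 1× TAE, then 5 μg mL-1 EB staining 0.5 h and UV imaging. Inhibition judged from supercoiled DNA remaining; camptothecin as control.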

[3] = target: T1, Topoisomerase I (Bos taurus); test: Inhibition of calf thymus topoisomerase 1 assessed as increase in nicked DNA at 50 uM using supercoiled pBR322 DNA incubated for 0.5 hrs by ethidium bromide staining based DNA-cleavage assay
Summary of the method: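 Reaction: 20 units Topo I, 0.5 μg supercoiled pBR322 DNA, 50 or 100 μM compound in 40 μL Topo I buffer, 37 °C for 0.5 h. Terminated with 1% SDS, proteinase K 0.8 mg mL-1 at 50 °C for 10 min. Electrophoresis 60 V, 25 °C, 0.5 h, EB soak 0.5 μg mL-1, second run 0.5 h. Read-out: nicked versus other band intensities, UV.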

[4] = target: T1, Topoisomerase I (Bos taurus); test: Inhibition of calf thymus topoisomerase 1 assessed as increase in nicked DNA at 10 uM using supercoiled pBR322 DNA incubated for 0.5 hrs by ethidium bromide staining based DNA-cleavage assay
[5] = target: T1, Topoisomerase I (Bos taurus); test: Inhibition of calf thymus topoisomerase 1 assessed as reduction in topo1/DNA complex formation at 50 to 400 uM pre-incubated for 0.33 hrs before addition of supercoiled pBR322 DNA substrate by EMSA
Summary of the method: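 BSA added to Topo I buffer, then four units calf thymus Topo I and compound (50, 100, 200 or 400 μM), standing 0.33 h. 0.1 μg pBR322 DNA added, 37 °C for 0.5 h. Electrophoresis at 1 V cm-1, 4 °C, 8 h on 1% gel containing EB; bands under UV.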

[6] = target: T1, Topoisomerase I (Bos taurus); test: as §1, with “Potency index, ratio of enzyme inhibition of securinine to enzyme inhibition of test compound for inhibition” for “Inhibition”

Compound	Activity [1]	inhibition [2]	inhibition [3]	inhibition [4]	inhibition [5]	Ratio [6]
CCCN(C(=O)c1ccccc1C(=O)N(CCC)[C@H]1CC2=CC(=O)O[C@@]23C[C@@H]1N1CCCCC13)C1CC2=CC(=O)O[C@@]23C[C@@H]1N1CCCC[C@@H]13 (single isomer, unassigned)	inactive	Active				
O=C1C=C2C=C[C@@H]3C[C@@]2(O1)[C@H]1CCCCN31		Active				
CCCN(C(=O)c1ccccc1)[C@H]1CC2=CC(=O)O[C@@]23C[C@@H]1N1CCCC[C@@H]13		Active	inactive	inactive		
CCCN(C(=O)CCCC(=O)N(CCC)[C@H]1CC2=CC(=O)O[C@@]23C[C@@H]1N1CCCC[C@@H]13)[C@@H]1CC2=CC(=O)O[C@@]23C[C@@H]1N1CCCC[C@@H]13		Active				
CCCN(C(=O)[C@H]1CCCC[C@H]1C(=O)N(CCC)[C@H]1CC2=CC(=O)O[C@@]23C[C@@H]1N1CCCC[C@@H]13)[C@@H]1CC2=CC(=O)O[C@@]23C[C@@H]1N1CCCC[C@@H]13		Active				
CCCN(C(=O)Cc1cccc(CC(=O)N(CCC)[C@H]2CC3=CC(=O)O[C@@]34C[C@@H]2N2CCCCC24)c1)C1CC2=CC(=O)O[C@@]23C[C@@H]1N1CCCCC13 (single isomer, unassigned)	inactive	Active				
CCCN(C(=O)c1ccc(C(=O)N(CCC)[C@H]2CC3=CC(=O)O[C@@]34C[C@@H]2N2CCCCC24)cc1)C1CC2=CC(=O)O[C@@]23C[C@@H]1N1CCCC[C@@H]13 (single isomer, unassigned)	inactive	Active				
CCCN(C(=O)CCCCC(=O)N(CCC)[C@H]1CC2=CC(=O)O[C@@]23C[C@@H]1N1CCCC[C@@H]13)[C@@H]1CC2=CC(=O)O[C@@]23C[C@@H]1N1CCCC[C@@H]13		Active	inactive	inactive		
CCCN(C(=O)c1cccc(C(=O)N(CCC)[C@H]2CC3=CC(=O)O[C@@]34C[C@@H]2N2CCCCC24)c1)C1CC2=CC(=O)O[C@@]23C[C@@H]1N1CCCC[C@@H]13 (single isomer, unassigned)	inactive	Active		Active	Dose-dependent effect	3
CCCN(C(=O)Cc1ccc(CC(=O)N(CCC)[C@H]2CC3=CC(=O)O[C@@]34C[C@@H]2N2CCCC[C@@H]24)cc1)[C@@H]1CC2=CC(=O)O[C@@]23C[C@@H]1N1CCCC[C@@H]13	inactive	Active				
CCCN(C(=O)[C@H]1CCC[C@@H](C(=O)N(CCC)[C@H]2CC3=CC(=O)O[C@@]34C[C@@H]2N2CCCC[C@@H]24)C1)[C@@H]1CC2=CC(=O)O[C@@]23C[C@@H]1N1CCCC[C@@H]13		Active	inactive	inactive		
CCCN(C(=O)Cc1ccccc1CC(=O)N(CCC)[C@H]1CC2=CC(=O)O[C@@]23C[C@@H]1N1CCCC[C@@H]13)[C@@H]1CC2=CC(=O)O[C@@]23C[C@@H]1N1CCCC[C@@H]13	inactive	Active				
CC[C@@]1(O)C(=O)OCc2c1cc1n(c2=O)Cc2cc3ccccc3nc2-1		Active	Active	Active		
CCCN(C(=O)[C@H]1CC[C@H](C(=O)N(CCC)[C@H]2CC3=CC(=O)O[C@@]34C[C@@H]2N2CCCC[C@@H]24)CC1)[C@@H]1CC2=CC(=O)O[C@@]23C[C@@H]1N1CCCC[C@@H]13		Active				

— ChEMBL document CHEMBL4138059, “Novel bivalent securinine mimetics as topoisomerase I inhibitors” (Medchemcomm, 2017)
